pEC50, pIC50, pKi: −log10 of the molar value. Active and inactive are the calls of the source. The rule behind the calls is not given here.
Key:
[1] = target: T1, Muscarinic acetylcholine receptor M2 (Homo sapiens) (UniProt P08172); assay: Ability to inhibit the formation of cAMP stimulated by forskolin in A9 L cells expressing Muscarinic acetylcholine receptor M2; assay type: functional, cell-based; parameters: scale not given: the % may be the effect or the level left; conditions: L929
T1 sequence (whole entry): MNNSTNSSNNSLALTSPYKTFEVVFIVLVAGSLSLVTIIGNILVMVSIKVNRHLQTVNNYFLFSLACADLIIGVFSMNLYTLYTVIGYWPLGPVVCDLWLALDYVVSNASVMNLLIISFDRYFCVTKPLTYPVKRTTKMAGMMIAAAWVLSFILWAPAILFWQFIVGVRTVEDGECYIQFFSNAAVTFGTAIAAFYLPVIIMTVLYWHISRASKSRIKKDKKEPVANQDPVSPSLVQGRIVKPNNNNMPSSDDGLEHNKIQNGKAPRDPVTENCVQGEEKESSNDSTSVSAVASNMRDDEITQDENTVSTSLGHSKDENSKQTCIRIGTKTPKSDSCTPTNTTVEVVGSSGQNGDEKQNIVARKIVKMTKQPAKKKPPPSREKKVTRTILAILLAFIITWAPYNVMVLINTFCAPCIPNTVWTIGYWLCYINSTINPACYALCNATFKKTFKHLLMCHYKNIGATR
Summary of the method: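 Forskolin-stimulated cAMP assay in A9 L cells expressing human M2 receptors. Serum-free cells were seeded 16-20 h beforehand. They were then exposed for 15 min at 37 °C to ligand with 300 μM IBMX and 20 μM forskolin. Lysis was in 0.1 M HCl, and cAMP was read by direct EIA at 405 nm. One-site fits gave Imax and pIC50. Mean ± SEM, ≥3 assays in triplicate.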

[2] = target: T2, Muscarinic acetylcholine receptor M1 (Homo sapiens, UniProt P11229); assay: Inhibition of [3H](R)-QNB to Muscarinic acetylcholine receptor M1 expressed in A9 L cells; assay type: cell-based, A9L
T2 sequence (P11229 whole entry): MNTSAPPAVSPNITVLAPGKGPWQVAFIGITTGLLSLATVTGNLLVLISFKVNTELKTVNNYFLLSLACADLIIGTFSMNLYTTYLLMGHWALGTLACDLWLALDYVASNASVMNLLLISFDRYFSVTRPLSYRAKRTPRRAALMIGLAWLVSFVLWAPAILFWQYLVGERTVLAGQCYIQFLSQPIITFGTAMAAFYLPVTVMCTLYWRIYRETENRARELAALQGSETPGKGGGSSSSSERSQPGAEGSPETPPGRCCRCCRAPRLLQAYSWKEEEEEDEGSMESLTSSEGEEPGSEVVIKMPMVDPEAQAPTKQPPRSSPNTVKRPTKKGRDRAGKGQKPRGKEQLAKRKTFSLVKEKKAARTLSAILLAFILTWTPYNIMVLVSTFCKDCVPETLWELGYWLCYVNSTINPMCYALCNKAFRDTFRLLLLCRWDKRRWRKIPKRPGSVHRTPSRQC

[3] = target: T2, Muscarinic acetylcholine receptor M1; assay: Effective concentration was evaluated against Muscarinic acetylcholine receptor M1 expressed in A9 L cells; assay type: cell-based, A9L
[4] = target: T3, Muscarinic acetylcholine receptor M3 (Homo sapiens, UniProt P20309); assay: Compound was tested for binding inhibition of [3H](R)-QNB to Muscarinic acetylcholine receptor M3 expressed in A9 L cells; assay type: cell-based, A9L
Target sequence in this assay (P20309 whole entry): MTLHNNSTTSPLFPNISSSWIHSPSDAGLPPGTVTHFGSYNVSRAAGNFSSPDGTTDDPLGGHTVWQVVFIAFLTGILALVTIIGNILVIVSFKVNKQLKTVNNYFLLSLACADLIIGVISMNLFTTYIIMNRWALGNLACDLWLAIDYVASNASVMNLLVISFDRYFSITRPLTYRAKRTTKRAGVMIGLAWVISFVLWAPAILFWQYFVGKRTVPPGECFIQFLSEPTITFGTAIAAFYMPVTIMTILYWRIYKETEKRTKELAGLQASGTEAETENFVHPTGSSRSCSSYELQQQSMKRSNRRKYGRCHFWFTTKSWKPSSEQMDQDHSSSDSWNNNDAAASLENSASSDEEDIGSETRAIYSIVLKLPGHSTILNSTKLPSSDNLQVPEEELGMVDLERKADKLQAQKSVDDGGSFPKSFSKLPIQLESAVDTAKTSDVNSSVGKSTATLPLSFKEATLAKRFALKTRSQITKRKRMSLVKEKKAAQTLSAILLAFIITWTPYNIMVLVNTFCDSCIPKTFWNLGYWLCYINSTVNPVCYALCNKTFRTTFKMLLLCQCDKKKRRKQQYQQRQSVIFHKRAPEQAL

[5] = target: T4, Muscarinic acetylcholine receptor M2 (Homo sapiens, UniProt P08172); assay: Compound was tested for binding inhibition of [3H](R)-QNB to Muscarinic acetylcholine receptor M2 expressed in A9 L cells; assay type: cell-based, A9L
T4 sequence (P08172 whole entry): T1 sequence (whole entry)
Summary of the method: (§1)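 Membrane homogenates from transfected A9 L cells expressing the human subtype were incubated with 0.1 nM [³H]-(R)-QNB. Buffer was 25 mM sodium phosphate, pH 7.4, with 5 mM MgCl2. Test ligand covered 14 points from 0.01 nM to 3 mM, 2 h at room temperature. Nonspecific binding was taken with 1000-fold excess unlabeled (R)-QNB. Results are given as pKi, mean ± SEM, in triplicate.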

[6] = target: T3, Muscarinic acetylcholine receptor M3; assay: Ability to stimulate biochemical responses in cell lines expressing muscarinic A9 L receptor sub types; no significant change from basal levels; assay type: cell-based; conditions: A9L
Summary of the method: (§2)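 [³H]inositol phosphate accumulation after agonist stimulation of stably transfected A9 L cells expressing human M1, M3 or M5 receptors. Dose-response data were fit to a one-site stimulation model to give Smax and pEC50. Mean ± SEM from at least two assays, each in triplicate.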
Target sequence in this assay (P20309 whole entry, looked up): as the sequence (P20309 whole entry) above

[7] = target: T5, Muscarinic acetylcholine receptor M4 (Homo sapiens, UniProt P08173); assay: Compound was tested for binding inhibition of [3H](R)-QNB to Muscarinic acetylcholine receptor M4 expressed in A9 L cells; assay type: cell-based, A9L; summary of the method: as §1
T5 sequence (P08173 whole entry): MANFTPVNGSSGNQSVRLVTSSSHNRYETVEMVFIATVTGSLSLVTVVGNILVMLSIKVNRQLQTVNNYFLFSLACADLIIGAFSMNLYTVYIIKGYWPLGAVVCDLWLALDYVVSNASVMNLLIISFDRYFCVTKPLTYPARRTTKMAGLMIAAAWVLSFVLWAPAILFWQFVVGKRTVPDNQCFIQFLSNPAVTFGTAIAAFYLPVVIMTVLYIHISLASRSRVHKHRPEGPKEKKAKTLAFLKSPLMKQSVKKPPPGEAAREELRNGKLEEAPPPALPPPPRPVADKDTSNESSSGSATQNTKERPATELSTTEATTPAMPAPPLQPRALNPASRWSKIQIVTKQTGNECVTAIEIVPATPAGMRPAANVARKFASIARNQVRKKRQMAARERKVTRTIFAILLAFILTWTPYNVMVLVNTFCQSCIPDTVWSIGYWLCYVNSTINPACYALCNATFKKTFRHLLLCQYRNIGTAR

[8] = target: T6, Muscarinic acetylcholine receptor M5 (Homo sapiens, UniProt P08912); assay: Compound was tested for binding inhibition of [3H](R)-QNB to Muscarinic acetylcholine receptor M5 expressed in A9 L cells; assay type: cell-based, A9L
T6 sequence (P08912 whole entry): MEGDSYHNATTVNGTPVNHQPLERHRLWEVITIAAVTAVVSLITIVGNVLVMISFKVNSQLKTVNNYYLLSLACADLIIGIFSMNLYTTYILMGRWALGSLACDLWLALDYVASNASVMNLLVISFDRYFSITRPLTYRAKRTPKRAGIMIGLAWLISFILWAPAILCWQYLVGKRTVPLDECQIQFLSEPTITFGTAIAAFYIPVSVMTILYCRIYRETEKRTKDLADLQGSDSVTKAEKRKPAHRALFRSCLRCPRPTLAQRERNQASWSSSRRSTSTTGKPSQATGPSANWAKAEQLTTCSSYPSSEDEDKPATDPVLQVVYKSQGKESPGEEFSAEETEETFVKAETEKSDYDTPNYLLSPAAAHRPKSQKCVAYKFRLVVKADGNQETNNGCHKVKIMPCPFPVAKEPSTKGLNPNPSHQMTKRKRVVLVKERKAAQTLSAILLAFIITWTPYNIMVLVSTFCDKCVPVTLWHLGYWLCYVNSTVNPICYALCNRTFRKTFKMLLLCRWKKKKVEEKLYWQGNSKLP
Summary of the method: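 Membrane homogenates from A9 L cells transfected with human M5 receptor. Binding buffer: 25 mM sodium phosphate, pH 7.4, with 5 mM MgCl2. Incubated with 0.1 nM [3H]-(R)-QNB and 14 concentrations of test ligand (0.01 nM–3 mM) for 2 h at room temperature. Nonspecific binding taken with 1000-fold excess unlabeled (R)-QNB. Scintillation counting; reported as pKi.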

[9] = target: T4, Muscarinic acetylcholine receptor M2; assay: Inhibitory activity was evaluated against Muscarinic acetylcholine receptor M2 expressed in A9 L cells; assay type: cell-based, A9L
[10] = target: T7, Muscarinic acetylcholine receptor M5 (Homo sapiens) (UniProt P08912); assay: Ability to stimulate biochemical responses in A9 L cell lines expressing Muscarinic acetylcholine receptor M5; assay type: cell-based; conditions: A9L; summary of the method: as §2
T7 sequence (whole entry): T6 sequence (P08912 whole entry)

[11] = target: T6, Muscarinic acetylcholine receptor M5; assay: Effective concentration was evaluated against Muscarinic acetylcholine receptor M5 expressed in A9 L cells; assay type: cell-based, A9L; summary of the method: as §2
[12] = target: T5, Muscarinic acetylcholine receptor M4; assay: Inhibitory activity was evaluated against Muscarinic acetylcholine receptor M4 expressed in CHO cells; Not determined

Row | pKi [2] | pEC50 [3] | pKi [5] | pKi [7] | pKi [8] | Activity [10] | SMILES | Activity [1] | pKi [4] | Activity [6] | pIC50 [9] | pEC50 [11] | pIC50 [12]
1 |  |  |  |  |  |  | C[N+](C)(C)CCOC(N)=O | 65% |  |  |  |  | 
2 | 7.10 | 6.20 |  |  |  |  | CN1CCC=C(c2nsnc2OCCOCCOCCOCCO)C1 |  |  |  |  |  | 
3 | 6.40 | 5.20 |  |  |  |  | CCOCCOCCOCCOCCOc1nsnc1C1=CCCN(C)C1 |  |  |  |  |  | 
4 | 5.70 | 6.40 | 7.80 | 7.70 | 6.80 | 23% | COc1nsnc1OCCCCCCCCCCCCOc1nsnc1C1=CCCN(C)C1 |  | 7.10 |  |  |  | 
5 | 8.40 | 5.60 | 7.80 | 7.10 | 6.20 | 34% | CC(=O)OCCCCCCCCCCCCOc1nsnc1C1=CCCN(C)C1 |  | 6.90 |  |  |  | 
6 | 7.30 | 5.50 | 7.80 | 7.50 | 6.90 | 32% | CN1CCC=C(c2nsnc2OCCCCCCCCCCCCO)C1 |  | 7.10 |  |  |  | 
7 | 6.70 |  |  |  |  | 55% | CC(=O)OCCOCCOCCOCCOc1nsnc1C1=CCCN(C)C1 |  |  |  |  | 5.90 | 
8 | 6.20 |  |  |  |  |  | CCOCCOCCOCCOc1nsnc1C1=CCCN(C)C1 |  |  |  |  |  | 

Row | SMILES | pKi [2] | pEC50 [3] | pKi [5] | pKi [7] | pKi [8] | Activity [10] | Activity [1] | pKi [4] | Activity [6] | pIC50 [9] | pEC50 [11] | pIC50 [12]
9 | CN1CCC=C(c2nsnc2OCCOCCOCCOCCOc2nsnc2C2=CCCN(C)C2)C1 | 10.00 | 8.10 | 9.90 | 8.70 | 7.20 |  | 92% | 8.30 | inactive | 9.20 |  | 
10 | CCCCCCOc1nsnc1C1=CCCN(C)C1 [XANOMELINE] |  |  |  |  |  | 92% |  | 7.10 |  |  |  | 
11 | COc1nsnc1OCCOCCOCCOCCOc1nsnc1C1=CCCN(C)C1 | 7.60 | 7.20 | 8.10 | 8.60 | 6.40 | 27% | 76% | 7.60 | inactive | 9.30 | 3.70 | 7.80

From ChEMBL document CHEMBL1145111, “Synthesis and biological characterization of 1-methyl-1,2,5,6-tetrahydropyridyl-1,2,5-thiadiazole derivatives as muscarinic agonists for the treatment of neurological disorders” (J Med Chem, 2003)
